PMI act hi M6P = human PMI activators, high substrate, primary screen, biochemical, fluorescence intensity, near-saturating mannose 6-phosphate. coupled PMI enzyme assay, resazurin fluorescence, 20 min; hits give high values; 1 = untreated enzyme, 0 = substrate-free blank. activation factor at 20 µM. hit rate 0.34% among 190,000;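 active = activation factor of 2 or more at 20 µM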
Target sequence (P34949 whole entry, looked up): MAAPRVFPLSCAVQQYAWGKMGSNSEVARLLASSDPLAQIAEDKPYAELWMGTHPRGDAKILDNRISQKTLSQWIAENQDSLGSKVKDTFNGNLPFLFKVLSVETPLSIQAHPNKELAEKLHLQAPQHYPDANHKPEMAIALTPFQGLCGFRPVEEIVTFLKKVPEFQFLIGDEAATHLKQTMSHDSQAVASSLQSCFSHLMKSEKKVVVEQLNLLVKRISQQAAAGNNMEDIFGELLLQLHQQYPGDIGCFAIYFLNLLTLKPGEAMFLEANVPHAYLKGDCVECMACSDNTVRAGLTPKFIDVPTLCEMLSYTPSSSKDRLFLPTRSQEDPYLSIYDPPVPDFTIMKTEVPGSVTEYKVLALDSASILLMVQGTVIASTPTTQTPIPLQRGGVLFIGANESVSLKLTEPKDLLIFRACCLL
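Test system: Human PMI in coupled enzyme assay | Input: 15 ng/mL PMI | Medium: HEPES-buffered pH 7.4 with magnesium and detergent | Compound: One concentration, 20 µM, in 1% DMSO | Incubation: Enzyme reaction with compound 20 min at room temperature | Detection: Diaphorase-driven resazurin-to-resorufin fluorescence, excitation 544, emission 590 nm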
L major viab = Leishmania major promastigote growth inhibition, primary screen. hit rate 9% among 200,000. inhibition, % at 10 µM. AID 1063, 2008. Leishmania major promastigotes, resazurin fluorescence viability; in the data active = inhibition above about 50%;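 also: promastigotes grown with compound for 44 hours at 28 °C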
PMI act = activators of human PMI, primary screen, biochemical, fluorescence intensity, near-Km mannose 6-phosphate; AID 1214, 2008; Mannose-6-phosphate isomerase (Homo sapiens), P34949; activation factor at 20 µM; purified human PMI, coupled resazurin fluorescence, 20 min; hits give high values; 1 = vehicle control, 0 substrate-free wells; hit rate 0.005% among 190,000;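 active = activation factor of 2 or more at 20 µM, relative to plate controls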
HCT116 PTEN-null = growth suppression of PTEN-null HCT116, primary screen, cell-based, CellTiter-Glo; HCT116 PTEN-null viability, 60 h; hits give low values; viability, % at 10 µM; hit rate 1.2% among 140,000;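 active = viability at or below a set limit, 4 SD under the median of all tested compounds, cut at about 3.7% in these data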;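 also: PTEN knockout HCT116 line with beta catenin targeted HCT116 as companion control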
bCat KO growth = primary screen for growth suppressors in beta-catenin knockout HCT116 cells (colon tumor, human) | viability, % at 10 µM | HCT116 beta-catenin knockout viability, CellTiter-Glo, 60 h; hits give low values | AID 818, 2007 | hit rate 1.5% among 140,000;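 active = viability at or under a set limit, the compound median less 4 SD, cut at about 6% in these data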;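 also: 0% = Hyamine 1622 control at 20 µM and 100% = untreated cell control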
Active calls of the source: *; / = no result shown. This is a sample that favours compounds with a hit; in the whole collection about 9.6% have one here.

SMILES	PMI act hi M6P	L major viab	PMI act	HCT116 PTEN-null	bCat KO growth
CC(=O)Nc1cccc(/C(C)=N/NS(=O)(=O)c2ccc(C)cc2)c1	0.9	0	1.2	/	/
Cc1ccccc1OCCCCn1cnc2ccccc21	1	11	1	21	17
CC(C)(c1ccccc1)c1ccc(OCCn2cnc3ccccc3c2=O)cc1	0.9	-1	0.9	33	18
Cc1ccc(CNC(=O)CN(c2cccc([N+](=O)[O-])c2)S(=O)(=O)c2ccccc2)cc1	0.8	97*	0.7	71	73
O=C(O)C1CC(=O)N(c2ccc(OCc3ccccc3Cl)cc2)C1 (configuration not stated)	1.1	-5	1	88	88
CC(Cc1cccnc1)NC(=O)c1ccccc1OC1CCN(S(C)(=O)=O)CC1 (configuration not stated)	1.1	-6	1	/	/
C=CCN=C(NC#N)SCc1ccccc1Cl	0.9	-1	0.9	80	93
CCOC(=O)c1c(N)n(CCOC(=O)c2cccs2)c2nc3ccccc3nc12	0.8	60*	0.9	70	82
OC(CCCN1CCC(O)(c2ccc(Cl)cc2)CC1)c1ccc(F)cc1 (configuration not stated)	0.9	96*	1	0.7*	0.6*
COc1ccc(N=C2S/C(=C\c3ccc(OCC(=O)O)cc3)C(=O)N2CCc2c[nH]c3ccccc23)cc1	1.1	-4	1.1	/	/
Cc1nc2ncnn2c(C)c1CCC(=O)NC(C)CCc1ccco1 (configuration not stated)	1.1	-5	1.1	101	102
O=C(NC1CC1)C1CCN(C2CCN(C(=O)/C=C/c3cccs3)CC2)CC1	1	87*	1	/	/
Cc1ccc(NC(=O)N(CCCN2CCOCC2)Cc2cccnc2)cc1C	1	65*	1	101	97
Cc1ccc2oc(C(Cl)(Cl)Cl)cc(=O)c2c1	0.9	56*	0.9	25	25
Cc1cc(C)n2c(=O)c3ccc(Cl)cc3nc2c1C#N	1	-6	1	/	/
CC1=NNC(=O)/C1=C\c1cn(-c2ccccc2)nc1-c1cccs1	0.9	100*	0.9	1.5*	1.6*
O=C(COc1ccccc1)N/N=C/c1ccc([N+](=O)[O-])o1	0.8	100*	1	1.0*	1.3*
CC1Cc2cc(-c3csc(NC(=O)Cc4cccs4)n3)ccc2N1S(C)(=O)=O (configuration not stated)	0.9	46	0.8	6	5.6*
Cc1ccc(-c2nnc(Nc3ccc4c(c3)OCO4)c3ccccc23)cc1S(=O)(=O)NC(C)C	0.9	91*	0.8	49	46
Oc1c(C(Nc2cccc(C(F)(F)F)c2)c2cccnc2)ccc2cccnc12 (configuration not stated)	0.7	100*	0.8	30	18
C=C(C)C1CCC(C)=C1COC(=O)Nc1ccccc1 (configuration not stated)	0.9	96*	0.9	82	69
CCOC(=O)c1c(C)[nH]c(C(=O)COC(=O)/C=C/c2ccc(O)c(OC)c2)c1C	0.8	99*	0.9	20	15
Clc1cccc(-c2cc3nc4c(c(N5CCN(c6cnccn6)CC5)n3n2)CCCC4)c1	0.9	62*	0.9	35	40
COc1ccc(CN2CCN(CCCc3ccccc3)CC2)c(OC)c1	1.1	91*	1.1	/	/
Cc1cccc(C2CC(c3ccc(Br)cc3)Nc3nc(N)nn32)c1 (configuration not stated)	1	73*	0.9	62	58
SMILES	PMI act hi M6P	L major viab	PMI act	HCT116 PTEN-null	bCat KO growth
Cc1nonc1C(=O)N/N=C/c1ccc(O)cc1O	/	98*	/	/	/
COc1ccc(-c2ncc(CN3CCC(CO)(Cc4cccc(OC)c4)CC3)cn2)cc1	1	6	0.9	/	/
Cc1cccc(/C=N/NC(=O)c2cc(-c3cccnc3)nc3ccccc23)c1	1	26	1.1	/	/
CCOC(=O)N1CCN(Cc2ccccc2Cl)CC1	1	-5	1	96	92
CCOC(=O)c1sc(-c2ccccc2)cc1N	0.8	-4	0.8	88	92
O=C1C=C(Nc2ccccc2)c2ccccc2C1=O	0.4	100*	0.9	/	/
CSc1nnc2c(n1)[nH]c1c(C)cccc12	1	18	1	99	94
COc1cc(NC(=O)Nc2cccc(Cl)c2)c(OC)cc1NC(=O)CN1CCCCC1	0.8	51*	0.7	26	33
Cc1ccc(/C=C2\OC(=O)c3ccccc32)cc1	0.9	5	0.8	80	90
c1ccc(CC2CCN(Cc3ccccn3)CC2)cc1	1.1	-6	1	/	/
O=C(NC1CCCCC1)C(c1ccc(F)cc1)N(Cc1ccco1)C(=O)Cn1nnc2ccccc21 (configuration not stated)	1	44	0.9	90	93
CC(C)(C)CC(C)(C)NC(=S)Nc1ccc(S(=O)(=O)N2CCOCC2)cc1	0.8	28	0.8	27	47
Cc1ccc(NC(=O)c2ccc(N/N=C/c3cccc(O)c3)c([N+](=O)[O-])c2)cc1	1.1	-3	0.9	1.9*	2.9*
COc1ccc(S(=O)(=O)N/N=C(/C)c2cccc(NC(=O)c3ccccc3Cl)c2)cc1	0.9	97*	0.9	82	88
Cc1nn(C(C)C(=O)NCc2cccs2)c(C)c1[N+](=O)[O-] (configuration not stated)	1	1	1	/	/
CC(C)[C@H](N)c1nnc(SCc2ccc(Cl)cc2)o1	1	-4	1	81	90
COCCNCCCCOc1ccccc1-c1ccccc1	1	52*	1	82	79
COC(=O)C1=C(C)NC(C)=C(C(=O)OC)C1C(=O)OCC(=O)N1c2ccccc2CC1C (configuration not stated)	1	-4	1	96	94
NC(N)=N/N=C/c1ccc(OCc2ccccc2Cl)cc1	1.1	101*	0.9	0.9*	0.9*
COc1ccc(/C=C2\SC(=O)N(CCNC(=O)Cn3cnnn3)C2=O)cc1	1	56*	1	89	82
O=C(c1ccc2c(c1)OCO2)C1CCCN(C(=O)c2cnn(Cc3ccccc3)c2)C1 (configuration not stated)	1	0	1	/	/
CC1CCCN(C(=O)Cc2cn(Cc3cccc(Cl)c3)c3ccccc23)C1 (configuration not stated)	1	97*	0.9	86	84
CCCCCOC(=O)c1c(N)n(CCOC)c2nc3ccccc3nc12	0.5	100*	0.8	74	69
CCC1CCCCN1S(=O)(=O)c1ccc(C(=O)Nc2nnc(-c3ccccc3Cl)o2)cc1 (configuration not stated)	1.2	99*	1.2	16	16
Nc1ccc(S(=O)(=O)c2ccc(Cl)cc2)cc1	0.9	-2	0.9	107	97

High-throughput results from PubChem BioAssay.
